OXTR agonist – activates the human oxytocin receptor; P30559; CHO-OTR cells, Fluo-8 calcium fluorescence; normalized: DMSO 0%, oxytocin 100%; activation, % at 3 µM; 320,000 compounds, 0.32% hits; AID 2435;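 active = activation above the mean of all tested compounds plus 3 SD, cutoff set per screening run, cut at about 20% in these data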;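 note: peak over basal fluorescence ratio from a 100 s FLIPR kinetic read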
Target sequence (P30559 whole entry, looked up): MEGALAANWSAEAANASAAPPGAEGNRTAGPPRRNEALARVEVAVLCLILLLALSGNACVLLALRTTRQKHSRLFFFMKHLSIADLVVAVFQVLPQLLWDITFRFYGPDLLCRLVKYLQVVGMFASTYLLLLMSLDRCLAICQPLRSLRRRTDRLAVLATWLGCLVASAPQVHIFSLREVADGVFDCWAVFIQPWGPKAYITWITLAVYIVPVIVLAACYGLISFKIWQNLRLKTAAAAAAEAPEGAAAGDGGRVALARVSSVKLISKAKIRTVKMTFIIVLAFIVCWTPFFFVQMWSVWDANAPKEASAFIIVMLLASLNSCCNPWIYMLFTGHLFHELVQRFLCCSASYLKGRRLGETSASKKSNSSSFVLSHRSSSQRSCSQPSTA
OXTR potentiator – potentiates the human oxytocin receptor response. P30559. CHO-OTR cells, Fluo-8 calcium fluorescence, potentiator mode; 0% = oxytocin EC15, 100% = EC100. activation, % at 3 µM. 320,000 compounds, 0.061% hits. AID 2445;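 active = activation above that plate's cutoff, the mean activation of tested compounds plus 3 SD, cut at about 6.6% in these data, passing the limit was not always enough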
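assay system = CHO-OTR cells, human receptor | schedule = compound 6 min at room temperature before oxytocin, 100 s read | detection = Fluo-8 intracellular calcium fluorescence, ex 470-495, em 515-575 nm | evaluation = normalized max/min fluorescence ratio, % activation | control set = EC15 oxytocin alone as 0%, 75 nM oxytocin (EC100) as 100%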
TRPML3 ag – agonists of human TRPML3 channel. Q8TDD5. HEK293 TRPML3-YFP, Fluo-8 calcium fluorescence; 100% = the carbachol control signal. activation, % at 3 µM. 220,000 compounds, 0.29% hits. AID 1448;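 active = activation above its plate's cutoff, the mean activation of the plate's test wells plus 3 SD, cut at about 12% in these data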
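Test system – HEK293 line with stable expression of human TRPML3-YFP channel · Control set – carbachol 87 µM final as high control (100%), DMSO as low control (0%) · Signal – Fluo-8 calcium dye fluorescence, ex 470-495, em 515-575 nm · Incubation – 1-h 37 °C dye load, 5-s basal, 120-s post-compound reads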
zfTRPN1 agonist – agonists of zebrafish TRPN1 channel; HEK293 zebrafish TRPN1-YFP, Fluo-8 calcium fluorescence; 100% = response to 87 µM carbachol; activation, % at 3 µM; 220,000 compounds, 0.18% hits;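 active = activation above its plate's cutoff, the mean activation of test wells on that plate plus 3 SD, cut at about 19% in these data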
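Material – zebrafish TRPN1-YFP in HEK293 cells · Doses – 3 µM single point · Schedule – dye 1 h 37 °C plus 30 min RT · Signal – Fluo-8 calcium fluorescence, excitation 470-495 nm, emission 515-575 nm · Read-out – % activation versus carbachol response · Control set – carbachol high, DMSO low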
V1R ag counter – counter-screen for oxytocin receptor agonists: human V1a receptor agonists | CHO-V1R cells, Fluo-8 calcium fluorescence, agonist mode; 0% DMSO, 100% 3 nM vasopressin | activation, % at 3 µM | 320,000 compounds, 0.25% hits;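 active = activation above the mean activation of all tested compounds plus 3 SD, per screening run, cut at about 20% in these data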;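 note: signal is peak over basal fluorescence ratio across a 100 second FLIPR read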
Hits are given with their value; i = inactive; nt = no result given. A selection: hits, their analogues and other compounds. The true share with any hit is near 0.58%.

SMILES	OXTR agonist	OXTR potentiator	TRPML3 ag	zfTRPN1 agonist	V1R ag counter
CCOC(=O)c1ccc(NC(=O)Nc2ccc(F)cc2)cc1	i	i	i	21	i
S=C(Nc1ccc(Cl)cc1)NC1CC2CCC(C1)N2Cc1ccccc1 (stereo unspecified)	21	i	i	i	i
CN(C)c1ccc2nc3c(=O)[nH]c(=O)nc-3n(CC(O)C(O)C(O)CO)c2c1 (stereo unspecified)	23	i	nt	nt	35
COc1ccc(CCNS(=O)(=O)c2cnc(Cl)c(Br)c2)cc1OC	i	i	i	i	i
N#Cc1ccc(-c2nc3ccc(Br)cc3c(=O)n2O)cc1	i	i	nt	nt	i
CCS(=O)(=O)N1CCC(C(=O)N2CCOCC2)CC1	i	i	i	i	i
O=C1CCC(=O)N1c1ccccc1OS(=O)(=O)c1ccccc1	i	i	nt	nt	i
Cc1ccc(S(=O)(=O)N2CCCC(C(=O)N(Cc3cccs3)C3CC3)C2)cc1 (stereo unspecified)	i	i	i	i	i
CCOC(=O)CC1C(=O)NCCN1c1nc2c(C)cccn2c(=O)c1/C=C1\SC(=S)N(CC(C)C)C1=O (stereo unspecified)	nt	nt	12	36	nt
CCc1c(C)sc(NC(=O)Cc2ccccc2C)c1C(=O)N1CCOCC1	i	i	nt	nt	i
O=S(=O)(c1ccc2nc(Nc3ccccc3)ccc2c1)N1CCCCC1	i	i	nt	nt	i
NS(=O)(=O)c1ccc(CNC(=O)c2cccnc2Cl)cc1	i	i	nt	nt	i
CCSC1=NSC2=NC(=O)/C(=C\c3coc4ccccc4c3=O)C(=N)N12	62.3	i	14.6	25.2	46.6
CCOc1ccc(OCC)c(NC(=O)CSc2nnc(C3CC3)n2CC)c1	i	i	nt	nt	i
COc1ccc(S(=O)(=O)N2CCOCC2)cc1N(C)S(=O)(=O)c1ccc(C)cc1	i	i	nt	nt	i
CCc1ccc(O)c(N=Cc2cccc(C)c2O)c1	i	i	i	i	i
OCCCc1nc2n(n1)C(c1cccs1)C=C(c1ccccc1)N2 (stereo unspecified)	82	i	i	i	50
Cc1cccc(NC(=O)c2nc[nH]c2C(=O)N2CCC(C)CC2)c1	i	i	nt	nt	i
CCCNC(=O)Cn1c(=O)/c(=C\c2ccc(-c3ccc([N+](=O)[O-])cc3)o2)s/c1=C\C(=O)C(C)(C)C	63	i	i	i	37
CN1C2CCC1/C(=C/c1cccn1C)C(=O)/C2=C\c1cccn1C	45	i	i	i	45
Cc1c(-n2cc(C(=O)c3cc(F)ccc3O)cc(C#N)c2=O)c(=O)n(-c2ccccc2)n1C	i	i	i	i	i
N=C1SCC(=O)N1c1ncc(Cc2ccc(F)cc2)s1	i	i	i	i	i
COc1ccc(C2C=C(c3ccc(Br)s3)Nc3ncnn32)cc1OC (stereo unspecified)	23	i	i	i	i
NC1=NC(c2ccccc2C(F)(F)F)N(c2ccc(F)c(Cl)c2)C(N)=N1 (stereo unspecified)	i	i	nt	nt	i
CCN1CCN(C2=CC3=CC(=C(C#N)C#N)CCC3CC2)CC1 (stereo unspecified)	nt	nt	310.2	395.3	nt
SMILES	OXTR agonist	OXTR potentiator	TRPML3 ag	zfTRPN1 agonist	V1R ag counter
COc1cccc(NC(=O)c2nnn(Cc3ccc(Br)cc3F)c2N)c1	27.4	i	i	i	29.0
S=C(Nc1ccc(Cl)c(Cl)c1)NC1CCN(Cc2ccccc2)CC1	42	i	i	i	39
CCOCc1nnc(NC(=O)C2c3ccccc3Oc3ccccc32)s1	30	i	i	i	22
Cc1ccc(S(=O)(=O)N2CCC(=O)N(C(COCc3ccccc3)C(C)C)CC2)cc1 (stereo unspecified)	i	i	i	i	i
O=C(Nc1ccc(OCc2ccccc2)cc1)c1cccnc1	21	i	i	i	22
N#C/C(=C\c1ccccn1)c1nc2ccccc2s1	28	i	i	26	31
O=c1cc2oc3cc(O)c(O)cc3c(-c3ccccc3O)c-2cc1O	nt	nt	12	i	nt
COc1ccc(C(=O)/C=C2\Sc3ccccc3N2C)cc1	i	i	i	i	i
CCN1CCN(CCNC(=O)c2cn(Cc3ccccc3F)nn2)CC1	i	i	i	28	i
O=C(CN1CCN(S(=O)(=O)c2ccc(F)cc2)CC1)Nc1ccc2c(c1)OCCO2	i	i	i	i	i
COc1ccc(/C=C2\SC(=O)NC2=S)cc1OC	29	i	43	74	36
CC(C)c1ccc(CN(C(=O)c2cccs2)C2CCS(=O)(=O)C2)cc1 (stereo unspecified)	i	i	nt	nt	i
CCOc1ccc(-n2cnnn2)cc1S(=O)(=O)NC1CC1	i	i	i	i	i
COc1cc(/C=C2/SC(=S)N(CC3CCCO3)C2=O)ccc1O (stereo unspecified)	47.8	i	33.7	37.4	31.7
CCCCCCN1C=CC(=C/C=C(\C#N)C(=O)OCC)C=C1	177	i	55	65	149
COc1ccc(CN(C2CCCCC2C)S(=O)(=O)c2ccc(S(=O)(=O)N(C)C)cc2)cc1OC (stereo unspecified)	i	i	145	39	i
COc1cccc(CNCc2ccc(OC)cc2OC)c1	i	i	nt	nt	i
c1ccc(CNc2nc(NCc3ccccc3)c3ccccc3n2)cc1	28.3	i	i	i	21.4
C=CC[C@@H](CC(=O)N[C@H](CO)Cc1ccccc1)C(=O)N[C@H](COC(=O)[C@@H](CC=C)CC(=O)OC(C)(C)C)Cc1ccccc1	i	i	nt	nt	i
Cc1c(O)cc2c(c1O)C(=O)CC(c1ccccc1)O2 (stereo unspecified)	59	i	nt	nt	48
O=C(OCC(=O)N1CCN(C(=O)c2ccco2)CC1)c1cncc(Br)c1	i	i	nt	nt	i
Cc1cccc(N2C(=O)c3cccc4c(N(C)CCO)ccc(c34)C2=O)c1	53	i	30	39	38
COc1cccc(/C=N/NC(=O)CNC(=O)C(c2ccccc2)c2ccccc2)c1O	i	i	nt	nt	i
CN=C1SC(CC(=O)NCCc2ccc(OC)c(OC)c2)C(=O)N1C (stereo unspecified)	34	i	i	i	47
O=C(CCCN=C1NS(=O)(=O)c2ccccc21)OCC(=O)c1ccc(F)cc1	20.3	i	nt	nt	23.1
CCCn1c(=O)c(C(=O)Nc2ncccc2C)c(O)c2ccccc21	30	i	i	i	28
O=C1/C(=C/c2ccc(O)c(O)c2)SC(=S)N1Nc1ccccc1	nt	nt	i	i	nt
CCC1CO/C(=C(\C(Cl)=C(Cl)Cl)[N+](=O)[O-])N1 (stereo unspecified)	i	i	i	i	i
CC(C)(C)S(=O)(=O)/C(C#N)=N/Nc1ccc(Cl)cc1	i	i	i	21	i

Screens from PubChem BioAssay.
